For assay [1], the system named is SK-LU-1. In words: Growth inhibition of human SKLU1 cells at 50 uM after 48 hrs by SRB assay. Conditions: for inhibition of growth at 50 µM: SK-LU-1, 48 h, read-out: GI. Format: functional. The gist of the method:
(§1)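 Cell lines obtained from NCI, grown in RPMI-1640 with 10% fetal bovine serum, 2 mM glutamine, penicillin G, streptomycin, amphotericin B and 1% non-essential amino acids, at 37 °C, humidified 5% CO2. Cell viability above 95% by trypan blue. Compounds tested in DMSO. Growth read by sulforhodamine B protein staining in microculture per NCI protocol, reported as % inhibition.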
For orientation: Sulforhodamine B stains cellular protein and so reports cell mass.

The subject of a further assay is PC-3. Briefly: Growth inhibition of human PC3 cells at 50 uM after 48 hrs by SRB assay. Conditions: for inhibition of growth at 50 µM: PC-3, 48 h, read-out: GI. The assay is classed as functional. The gist of the method: as §1
In a further assay the test system is K562. Briefly: Growth inhibition of human K562 cells at 50 uM after 48 hrs by SRB assay. Conditions: for inhibition of growth at 50 µM: K562, 48 h, read-out: GI. Format: functional. The gist of the method: as §1
The subject of another assay is U-251. Briefly: Growth inhibition of human U251 cells at 50 uM after 48 hrs by SRB assay. Format: functional. The following applies: for inhibition of growth at 50 µM: U-251, 48 h, read-out: GI. The gist of the method:
as §1

Assay [2] deals with HCT-15. Briefly: Anticancer activity against human HCT15 cells after 48 hrs by SRB assay. The assay is classed as functional, cell-based.
The subject of another assay is MCF7. Briefly: Growth inhibition of human MCF7 cells at 50 uM after 48 hrs by SRB assay. The assay is classed as functional. The following applies: for inhibition of growth at 50 µM: MCF7, 48 h, read-out: GI. The gist of the method: as §1
In assay [3] the test system is SK-LU-1. In words: Anticancer activity against human SKLU1 cells after 48 hrs by SRB assay. The assay is classed as functional, cell-based.
The subject of assay [4] is HCT-15. In words: Growth inhibition of human HCT15 cells at 50 uM after 48 hrs by SRB assay. The assay is classed as functional. Conditions: for inhibition of growth at 50 µM: HCT-15, 48 h, read-out: GI. The gist of the method:
as §1

The results in this text go back to ChEMBL document CHEMBL1932995, “Synthesis of 5-aryl-1,4-benzodiazepine derivatives attached in resorcinaren-PAMAM dendrimers and their anti-cancer activity” (Bioorg Med Chem, 2012).

Active and inactive are the calls of the source. The rule behind the calls is not given here.

As for `COC(=O)CN1C(=O)CN=C(c2ccccc2Cl)c2cc(Cl)ccc21`, the inhibition of growth at 50 µM was 12.5% in the assay on SK-LU-1 [1]; 12.8% in the assay on PC-3; 15.9% with K562; 18.6% with U-251; 11.8% in the assay on MCF7; 12.9% with HCT-15 [4]. Further, the IC50 result with HCT-15 [2] and in the assay with SK-LU-1 [3] was “Active” each time.
With `Oc1cc(O)c2cc1C(CCc1ccccc1)c1cc(c(O)cc1O)C(CCc1ccccc1)c1cc(c(O)cc1O)C(CCc1ccccc1)c1cc(c(O)cc1O)C2CCc1ccccc1` (configuration not stated), the inhibition of growth at 50 µM amounted to 14.8% in the assay on SK-LU-1 [1]; 5.4% in the assay with PC-3; 60.8% in the assay with K562; 47.6% in the assay with U-251; 21.5% with MCF7; 14.7% with HCT-15 [4].
`NCCNC(=O)CCN(CCNC(=O)COc1cc(OCC(=O)NCCN(CCC(=O)NCCN)CCC(=O)NCCN)c2cc1C(CCc1ccccc1)c1cc(c(OCC(=O)NCCN(CCC(=O)NCCN)CCC(=O)NCCN)cc1OCC(=O)NCCN(CCC(=O)NCCN)CCC(=O)NCCN)C(CCc1ccccc1)c1cc(c(OCC(=O)NCCN(CCC(=O)NCCN)CCC(=O)NCCN)cc1OCC(=O)NCCN(CCC(=O)NCCN)CCC(=O)NCCN)C(CCc1ccccc1)c1cc(c(OCC(=O)NCCN(CCC(=O)NCCN)CCC(=O)NCCN)cc1OCC(=O)NCCN(CCC(=O)NCCN)CCC(=O)NCCN)C2CCc1ccccc1)CCC(=O)NCCN` (configuration not stated): the “growth inhibition (GI)” value in the assay on SK-LU-1 [1], in the assay with PC-3, with K562, in the assay with U-251, in the assay on MCF7 and in the assay on HCT-15 [4] was “Active” in each case. The IC50 entry in the assay on HCT-15 [2] and with SK-LU-1 [3] was “Active” each time.
Consider `COC(=O)CN1C(=O)CN=C(c2ccccc2)c2cc(Cl)ccc21`, for which the inhibition of growth at 50 µM was 13.2% in the assay on SK-LU-1 [1]; 12.3% with PC-3; 19.7% in the assay with K562; 11.7% in the assay with U-251; 19.3% with MCF7; 12% with HCT-15 [4]. For the same molecule, the IC50 result in the assay with HCT-15 [2] and with SK-LU-1 [3] was “Active” throughout.
In the case of `COC(=O)CN1C(=O)CN=C(c2ccccc2)c2cc([N+](=O)[O-])ccc21`, the inhibition of growth at 50 µM in the assay on SK-LU-1 [1] was determined as 27.5%; in the assay on PC-3, 22.3%; in the assay on K562, 30.6%; in the assay on U-251 it was 33.7%; in the assay with MCF7 it was 22.2%; in the assay with HCT-15 [4], 25.2%.
With `CCCCCCCCCCCC1c2cc(c(OCC(=O)NCCN)cc2OCC(=O)NCCN)C(CCCCCCCCCCC)c2cc(c(OCC(=O)NCCN)cc2OCC(=O)NCCN)C(CCCCCCCCCCC)c2cc(c(OCC(=O)NCCN)cc2OCC(=O)NCCN)C(CCCCCCCCCCC)c2cc1c(OCC(=O)NCCN)cc2OCC(=O)NCCN` (configuration not stated), the inhibition of growth at 50 µM amounted to 16.2% in the assay on SK-LU-1 [1], 11.2% in the assay with K562, 18.1% in the assay with U-251 and 31.5% with HCT-15 [4]. Further, the “growth inhibition (GI)” value in the assay with PC-3 and in the assay with MCF7 was “Active” throughout. Moreover, the IC50 entry with HCT-15 [2] and with SK-LU-1 [3] was “Active” in each case.
Regarding `NCCNC(=O)COc1cc(OCC(=O)NCCN)c2cc1C(CCc1ccccc1)c1cc(c(OCC(=O)NCCN)cc1OCC(=O)NCCN)C(CCc1ccccc1)c1cc(c(OCC(=O)NCCN)cc1OCC(=O)NCCN)C(CCc1ccccc1)c1cc(c(OCC(=O)NCCN)cc1OCC(=O)NCCN)C2CCc1ccccc1` (configuration not stated), the inhibition of growth at 50 µM with SK-LU-1 [1] is 30.9%; in the assay on PC-3, 29%; with K562, 35.3%; with U-251, 37%; in the assay with MCF7, 33.2%; in the assay on HCT-15 [4] it was 34.9%.
Turning to `CCCCCCCCCCCC1c2cc(c(OCC(=O)NCCN(CCC(=O)NCCN)CCC(=O)NCCN)cc2OCC(=O)NCCN(CCC(=O)NCCN)CCC(=O)NCCN)C(CCCCCCCCCCC)c2cc(c(OCC(=O)NCCN(CCC(=O)NCCN)CCC(=O)NCCN)cc2OCC(=O)NCCN(CCC(=O)NCCN)CCC(=O)NCCN)C(CCCCCCCCCCC)c2cc(c(OCC(=O)NCCN(CCC(=O)NCCN)CCC(=O)NCCN)cc2OCC(=O)NCCN(CCC(=O)NCCN)CCC(=O)NCCN)C(CCCCCCCCCCC)c2cc1c(OCC(=O)NCCN(CCC(=O)NCCN)CCC(=O)NCCN)cc2OCC(=O)NCCN(CCC(=O)NCCN)CCC(=O)NCCN` (configuration not stated), the inhibition of growth at 50 µM came to 100% with SK-LU-1 [1]; 38.5% in the assay with PC-3; 100% in the assay with K562; 56.5% with U-251; 92% in the assay on MCF7; 91.3% in the assay with HCT-15 [4].
As to `COC(=O)CN1C(=O)CN=C(c2ccccc2F)c2cc(Cl)ccc21`, the inhibition of growth at 50 µM in the assay on SK-LU-1 [1] was 19.8%; in the assay on PC-3, 22.4%; in the assay on K562 it was 27.2%; in the assay on U-251, 20.7%; in the assay with MCF7, 24.5%; with HCT-15 [4] it was 26%.
